Screens as filed in PubChem BioAssay.
Compounds with a hit are over-represented: about 3.9% of the library has one in this group of screens.
TAAR1 ag – agonists of human TAAR1; CHO RD-HGA16 TAAR1, Fluo-8 calcium fluorescence; vehicle wells 0%, saturating PEA agonist 100%; AID 624467; 360,000 tested, 0.99% active; activation, % at 3 µM;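 active means activation above the mean activation of all test compounds in the run plus 3 SD, cut at about 38% in these data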
Target sequence (Q96RJ0 whole entry, looked up): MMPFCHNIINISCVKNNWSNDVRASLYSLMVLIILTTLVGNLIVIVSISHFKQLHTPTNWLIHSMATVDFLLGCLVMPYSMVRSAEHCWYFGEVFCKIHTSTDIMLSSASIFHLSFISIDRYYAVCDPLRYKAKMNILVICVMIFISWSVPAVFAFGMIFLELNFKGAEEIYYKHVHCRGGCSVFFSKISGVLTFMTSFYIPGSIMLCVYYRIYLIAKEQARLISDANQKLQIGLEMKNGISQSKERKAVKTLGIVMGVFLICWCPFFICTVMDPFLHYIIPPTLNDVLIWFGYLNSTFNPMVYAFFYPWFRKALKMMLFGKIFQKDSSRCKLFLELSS
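System: CHO RD-HGA16 cells carrying human TAAR1 plus Gα16; Incubation: 17-24 h seeding, 75 min 37 °C dye, 30 min RT; Measured by: Fluo-8 fluorescence, 5 s baseline then 140 s kinetic read; Control set: DMSO and PEA EC100; Replication: single well for each compound.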
CHO parental Ca – signal in parental CHO cells, OX1R antagonist counter-screen. inhibition, % at 5.6 µM. 330,000 tested, 0.63% active. parental CHO-K1, ATP-induced calcium, Fluo-8 fluorescence;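 active means inhibition above that plate's mean sample inhibition plus 3 SD, cut at about 26% in these data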;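 further: 0% = ATP-challenged DMSO wells and 100% = DMSO wells without ATP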
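Material: Parental CHO cells | Reagent: ATP | Compound dosing: Single nominal dose of 5.6 µM per compound | Detection: Intracellular calcium via Fluo-8 no-wash fluorescent dye | Read-out: % inhibition of ATP-induced calcium mobilization | Benchmarks: Low control ATP plus DMSO, high control DMSO only | Replicates: Singlicate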
OX1R antag-1 – antagonists of human orexin 1 receptor | CHO/OX1R cells, Fluo-8 calcium fluorescence, orexin A | O43613 | AID 434989 | inhibition, % at 5 µM | 330,000 tested, 0.43% active;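 active means inhibition above its plate's threshold, mean inhibition of all tested compounds on the plate plus 3 SD, cut at about 37% in these data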;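 further: 0% = orexin A challenge wells and 100% = SB-334867-A antagonist wells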
TAAR1 antagonist – antagonists of human TAAR1; AID 624466; CHO RD-HGA16 TAAR1, Fluo-8 calcium fluorescence, antagonist; 360,000 tested, 1.5% active; Q96RJ0; inhibition, % at 3 µM;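 active means inhibition above a per-plate cutoff, the mean inhibition of test compounds on that plate plus 3 SD, cut at about 49% in these data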;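 further: 0% = DMSO plus EC80 beta-PEA response and 100% = DMSO alone without agonist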
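Material: CHO RD-HGA16 cells bearing hTAAR1; compound dosing: one-point dosing, 3 µM nominal final; schedule: dye loading 75 min at 37 °C, then 30 min room temperature; measured by: calcium fluorescence with Fluo-8; control set: vehicle and agonist controls; replication: n of 1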
OX1R antag-2 – antagonists of human orexin 1 receptor (OX1R); O43613; OX1R-expressing cells, FRET antagonist read-out; inhibition, % at 6.6 µM; 330,000 tested, 1.8% active; in the data active means inhibition mostly above about 38%, no sharp cut-off; inactive means mostly below about 40%;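 further: 0% = agonist challenge alone and 100% = reference antagonist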
TAAR1 ag confirm – human TAAR1 agonism, confirmed. AID 651783. 2,400 tested, 82% active. activation, % at 3 µM. shares compounds with TAAR1 ag. CHO RD-HGA16 TAAR1, Fluo-8 calcium fluorescence; scaled: DMSO 0%, maximal phenethylamine 100%;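 active means activation above a cutoff set at the run's mean compound activation plus 3 SD, cut at about 39% in these data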
Ga16 nonsel ag – counter-screen for TAAR1 agonists: nonselective agonists in parental cells; shares compounds with TAAR1 ag; CHO-Ga16 parental, Fluo-8 calcium fluorescence; normalized to maximal ATP response, DMSO zero; activation, % at 3 µM; 2,400 tested, 50% active;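 active means activation above the run cutoff, the mean activation over all tested wells plus 3 SD, cut at about 12% in these data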;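 further: 0% = DMSO wells and 100% = maximal ATP response on the peak over basal ratio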
TAAR1 desens – TAAR1 response desensitization, agonist counter-screen; AID 651951; CHO RD-HGA16 hTAAR1, Fluo-8 calcium, beta-PEA response inhibition; 2,400 tested, 46% active; inhibition, % at 3 µM; shares compounds with TAAR1 ag;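 active means inhibition above the run cutoff, the mean inhibition of all test compounds plus 3 SD, cut at about 49% in these data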;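 further: beta-PEA stimulus applied at its EC80; loss of beta-PEA calcium signal after compound pretreatment read as receptor desensitization; 0% = DMSO with beta-PEA at EC80 and 100% = DMSO alone without agonist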
Ga16 antag count – nonselective Ga16 antagonism, counter-screen | CHO-Ga16 ATP-induced calcium, Fluo-8 fluorescence | inhibition, % at 3 µM | AID 651952 | 2,400 tested, 39% active | shares compounds with TAAR1 ag;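 active means inhibition above the plate's mean compound inhibition plus 3 SD, computed per plate, cut at about 22% in these data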;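 further: 0% = EC80 ATP with DMSO and 100% = DMSO wells without ATP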
An asterisk follows results filed as active; / = no result given.

SMILES | TAAR1 ag | CHO parental Ca | OX1R antag-1 | TAAR1 antagonist | OX1R antag-2 | TAAR1 ag confirm | Ga16 nonsel ag | TAAR1 desens | Ga16 antag count
COC(=O)c1cc2c(c3c4cc(F)ccc4n(S(=O)(=O)c4ccc(OC)cc4)c13)C(=O)N(Cc1ccccc1OC)C2 | 2.4 | / | / | 2.5 | / | / | / | / | /
O=C(CCSc1nnc(-c2ccncc2)o1)Nc1ccc(Cl)cc1 | 40.1* | -1.7 | -7.8 | -15.1 | 1.0 | 40.0* | 4.0 | 8.3 | 14.7
Fc1ccccc1/C=N/Nc1ncnc2ccccc12 | 3.7 | -23.0 | -3.4 | -4.8 | 29.9 | / | / | / | /
COC(=O)[C@]12CCCCC=C1N(CCC1=CCCCC1)C(=O)[C@H](CC(=O)N1CCCCC1)C2 | 9.0 | / | / | 16.6 | / | / | / | / | /
CC(OC(=O)CCCN=C1NS(=O)(=O)c2ccccc21)C(=O)Nc1ccccc1[N+](=O)[O-] (stereo unspecified) | 5.1 | -9.3 | -16.0 | -3.1 | 15.4 | / | / | / | /
Cc1ccc(-c2nc(CS(=O)(=O)CC(=O)N3CCc4ccccc4C3)c(C)o2)cc1 | 66.2* | -29.0 | -19.3 | 30.2 | 6.3 | 82.3* | 2.2 | 64.5* | 14.6
CC(OC(=O)c1cc2sccc2n1C)C(=O)NCc1ccc(F)cc1 (stereo unspecified) | 49.9* | 37.4* | -19.5 | 51.4* | 20.4 | 17.8 | 17.3* | 4.0 | 10.4
COc1ccc(N2CCN(C3CC(=O)N(Cc4ccccc4)C3=O)CC2)cc1 (stereo unspecified) | 1.2 | -16.6 | -13.3 | -33.5 | 14.2 | / | / | / | /
N#CCCN(CCCN1CCOCC1)CN1C(=O)c2ccccc2C1=O | 1.2 | / | / | -16.9 | / | / | / | / | /
COC(=O)C(NC(=O)c1ccccc1C)(Nc1ncc(S(=O)(=O)c2ccc([N+](=O)[O-])cc2)s1)C(F)(F)F (stereo unspecified) | 70.2* | -5.6 | 8.9 | 30.3 | 20.3 | 54.8* | 25.7* | 51.5* | 22.5*
O=c1[nH]nc(Br)c(=O)n1C(c1ccccc1)c1ccccc1 | 71.3* | / | / | 16.1 | / | 46.9* | 25.5* | 17.7 | 9.8
COCOCCn1cc(CN2CCS(=O)(=O)N(Cc3ccc(-c4ccccc4)cc3)C(C(C)C)C2=O)nn1 (stereo unspecified) | 3.8 | / | / | 3.7 | / | / | / | / | /
CC(C)c1ccc(NC(=O)[C@@H](C)NC(=O)[C@@H]2Cc3ccccc3CN2)cc1 | 77.6* | -27.8 | -29.7 | -4.2 | 11.6 | 31.1 | 12.4* | -9.3 | 4.4
CCCOC(=O)c1ccc2c(c1)C(=O)N(c1ccccc1)C2=O | 68.1* | -5.3 | -7.9 | 53.1* | 10.3 | 15.1 | 6.1 | 24.3 | 19.3
COc1ccc2ccccc2c1/C=N/NC(=O)c1cccc([N+](=O)[O-])c1 | 7.4 | -11.8 | -26.0 | 8.9 | 19.6 | / | / | / | /
COc1cc(-c2n[nH]c(=S)n2/N=C/c2cccn2C)cc(OC)c1OC | 138.4* | 29.3 | 77.3* | 71.2* | 1.9 | 139.0* | 112.8* | 97.0* | 78.7*
CCC1CCc2sc(C(=O)NCC(c3ccc(OC)cc3)N3CCCC3)cc2C1 (stereo unspecified) | 46.3* | -20.6 | -40.4 | -21.9 | 21.1 | 42.3* | 5.1 | 19.9 | 15.6
CCC(=O)/C=C1/Sc2ccccc2N1CC | -1.2 | -17.7 | -26.2 | 2.3 | 35.4 | / | / | / | /
CC(=O)NC1CCCCN(C)C1=O (stereo unspecified) | 1.1 | / | / | 0.3 | / | / | / | / | /
Cc1cc(C)cc(NC(=O)NCc2c(-c3ccccc3)noc2C)c1 | 0.1 | -22.2 | -15.5 | 10.1 | 10.1 | / | / | / | /
O=C(NCCS(=O)(=O)N1CCN(c2ccccc2)CC1)C12CC3CC(CC(C3)C1)C2 | 6.8 | / | / | -3.8 | / | / | / | / | /
